Assay outcomes: PubChem BioAssay, several laboratories
The list is not random: actives were taken first. Their share in the collection is about 9.4%.
Beta cell apopt: inhibitors of cytokine-induced beta cell apoptosis, primary screen, luminescence | INS-1E cytokine-induced death, ATP luminescence, 48 h; percent of positive-control rescue, neutral wells zero | protection from apoptosis, % (test concentration not listed) | hit rate 0.8% among 300,000 | AID 435005, 2010;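 active means Every replicate reaches about 75%, or at least half do and their mean reaches it too, limit read from the data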;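 further: 0% = cytokine-treated negative control wells and 100% = positive control rescue; higher means more ATP so stronger rescue from cytokine killing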
CSC inhib: cancer stem cell viability inhibitors, primary screen, luminescence. hit rate 1.1% among 300,000. cancer stem cell-like cells viability. inhibition, % at 7.5 µM; in the data active means inhibition above about 75%; tested in HMLE shEcad cells
SKKanGAS inh: S. pyogenes SKKanGAS growth inhibitors in kanamycin, primary screen, streptokinase expression inhibitor project, SKKanGAS strain, BacTiter-Glo luminescence. 6 h. inhibition, % at 7.5 µM. hit rate 1.3% among 300,000. AID 1662, 2009;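 active means mean replicate score, as percent of positive control median, at least 50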;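 further: strain carries kanamycin resistance gene driven by streptokinase promoter and grows in 40 µg/ml kanamycin; loss of luminescence reflects streptokinase promoter inhibition or plain growth inhibition; 0% = median of DMSO wells and 100% = positive control at its reference dose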
Mdm2-MdmX inh: inhibitors of human Mdm2-MdmX association, primary screen, cell-based, luminescence, split luciferase, SaOS-2, uHTS | Protein Mdm4 (Homo sapiens) + E3 ubiquitin-protein ligase Mdm2 (Homo sapiens), … | SaOS-2 split-luciferase Mdm2/MdmX complementation | inhibition, % at 8 µM | hit rate 3% among 330,000 | AID 485346, 2010;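 active means inhibition of at least 50% at 8 µM in the primary screen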
Target sequence (O15151 whole entry, looked up): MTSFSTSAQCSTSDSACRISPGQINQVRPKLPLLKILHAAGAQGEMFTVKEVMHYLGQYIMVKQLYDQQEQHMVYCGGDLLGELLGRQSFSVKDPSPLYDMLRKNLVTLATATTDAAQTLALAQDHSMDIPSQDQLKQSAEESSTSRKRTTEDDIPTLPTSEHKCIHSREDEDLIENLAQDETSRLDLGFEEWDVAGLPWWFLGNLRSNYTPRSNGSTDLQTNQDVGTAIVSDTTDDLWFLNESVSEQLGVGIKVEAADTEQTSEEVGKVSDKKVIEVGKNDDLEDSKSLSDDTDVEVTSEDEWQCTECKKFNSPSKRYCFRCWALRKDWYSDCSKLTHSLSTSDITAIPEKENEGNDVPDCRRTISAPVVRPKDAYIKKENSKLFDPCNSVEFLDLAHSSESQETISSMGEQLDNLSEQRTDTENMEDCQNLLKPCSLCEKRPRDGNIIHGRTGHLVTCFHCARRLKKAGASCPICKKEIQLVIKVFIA
Target sequence (Q00987 whole entry, looked up): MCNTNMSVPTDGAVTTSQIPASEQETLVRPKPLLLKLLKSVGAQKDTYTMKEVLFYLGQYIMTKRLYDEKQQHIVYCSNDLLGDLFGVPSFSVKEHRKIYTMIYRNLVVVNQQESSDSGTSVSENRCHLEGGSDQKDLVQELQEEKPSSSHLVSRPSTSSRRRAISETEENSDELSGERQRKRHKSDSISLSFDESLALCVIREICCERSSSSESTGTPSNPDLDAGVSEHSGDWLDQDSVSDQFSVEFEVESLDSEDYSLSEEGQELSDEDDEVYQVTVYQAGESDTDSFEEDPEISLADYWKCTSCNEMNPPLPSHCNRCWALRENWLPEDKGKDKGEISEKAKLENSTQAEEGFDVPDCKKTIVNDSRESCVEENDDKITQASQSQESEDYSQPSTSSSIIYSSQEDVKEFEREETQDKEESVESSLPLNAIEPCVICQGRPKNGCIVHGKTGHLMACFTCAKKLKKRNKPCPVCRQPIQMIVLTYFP
L major viab: Leishmania major promastigote growth inhibition, primary screen. hit rate 9% among 200,000. Leishmania major promastigotes, resazurin fluorescence viability. AID 1063, 2008. inhibition, % at 10 µM; in the data active means inhibition above about 50%;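 further: promastigotes grown with compound for 44 hours at 28 °C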
T cruzi inh: inhibitors of intracellular T. cruzi growth, primary screen, luminescence, NIH3T3 host cells | T. cruzi beta-gal in NIH3T3, 90 h | inhibition, % (test concentration not listed) | hit rate 1.4% among 300,000;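 active means mean inhibition across valid replicates above about 55%, limit read from the data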;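 further: signal also drops with host cell toxicity which is not excluded here; 0% = plate median of DMSO wells and 100% = zero luminescence signal; higher percent means less beta-gal luminescence so fewer parasites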
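Assay system: NIH/3T3 fibroblasts plus reporter T. cruzi. Amount: NIH/3T3 cells, 5,000 per well. Buffer or medium: DMEM, 2% fetal bovine serum. Doses: compound pinned at 50 nL/well, DMSO. Schedule: ≥90 h infection period, 3 h prior cell attachment. Signal: luminescent β-galactosidase signal after 60 min lysis. Read-out: parasite load inhibition, %.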
Active calls of the source: *; ? = inconclusive; . = no result shown.

SMILES | Beta cell apopt | CSC inhib | SKKanGAS inh | Mdm2-MdmX inh | L major viab | T cruzi inh
O=C(N/N=C/c1ccc(Cl)cc1Cl)c1ccc2nc[nH]c2c1 | -1 | -2 | -7 | 2 | . | 2
CC1CC(C)(C)N(C(=O)CN2C(=O)CCC2=O)c2ccccc21 (stereo unspecified) | -4 | 2 | 2 | -10 | . | -7
Cc1ccc(S(=O)(=O)c2cc3c(=O)n4ccccc4nc3n(Cc3ccco3)c2=N)cc1 | -15 | 6 | 8 | 24 | 62* | 31
S=C(Nc1ccccc1)N1CCn2cccc2C1c1cccnc1 (stereo unspecified) | 2 | -19 | -4 | 28 | 86* | 31
CC1CN(C(=O)COC(=O)c2ccc3ncsc3c2)CC(C)O1 (stereo unspecified) | -2 | -13 | . | 19 | . | .
CCNC(=O)c1cccc(S(=O)(=O)N2CCCCCC2)c1 | -6 | -4 | -10 | 15 | -1 | -4
O=C(COC(=O)CCC1CCCC1)Nc1ccccc1Sc1ccccc1 | -2 | 6 | 80* | -11 | -9 | -15
CCOc1ccc(S(=O)(=O)N2CCN(Cc3ccccc3)CC2)c2cccnc12 | -2 | 5 | 0 | 23 | 4 | 3
O=C1c2cccc3c([N+](=O)[O-])ccc(c23)C(=O)N1Cc1cccnc1 | . | . | 9 | . | 100* | 85*
CC(C)CC(C)c1cc(N)nc2nc3ccccc3n12 (stereo unspecified) | 3 | -11 | -3 | 10 | 34 | -11
CCOc1ccc(C(=O)NC(=S)N(Cc2ccccc2)Cc2ccccc2)cc1 | 18 | 28 | 98* | . | 57* | ?
O=C(/C=C/c1cccc([N+](=O)[O-])c1)c1ccc2c(c1)OCCO2 | -12 | 16 | 1 | 26 | 98* | -6
CCOc1cc(CN2CCCC(CNC(=O)c3ccc(F)cc3)C2)ccc1OC (stereo unspecified) | -7 | -5 | -18 | 21 | . | 61*
COc1cc(C)c(Cl)cc1S(=O)(=O)n1cnc2ccccc21 | -8 | 4 | 6 | 5 | 31 | 21
O=C(Nc1cccc(C(F)(F)F)c1)C1CCCO1 (stereo unspecified) | -11 | -1 | 1 | -8 | -7 | -21
O=C(NCc1ccc(Cl)cc1)C1CCN(S(=O)(=O)c2cc([N+](=O)[O-])ccc2Cl)CC1 | 3 | 34 | -1 | 0 | 80* | 40
Cc1nc(CC(=O)Nc2nccs2)cs1 | -9 | -1 | -3 | 22 | . | 1
CCCCC(c1nnnn1CC1CCCO1)N1CCN(c2ccccc2)CC1 (stereo unspecified) | -5 | 0 | 5 | -17 | -2 | -3
CCCCCC(=O)N(Cc1ccccc1)c1c(N)n(CCOC)c(=O)[nH]c1=O | -3 | -2 | -1 | 20 | . | 5
COc1cccc(COC(=O)C2CC(=O)N(Cc3ccc(C)cc3)C2)c1OC (stereo unspecified) | -7 | -6 | -2 | 21 | . | -8
COc1ccc(-c2cc(C(=O)Nc3nc4ccccc4s3)c3ccccc3n2)cc1OC | 9 | 16 | -3 | -21 | 98* | -18
COc1cc(CN2CCCCCC2)c([N+](=O)[O-])cc1OC | -6 | 4 | -3 | -8 | . | 8
COc1cccc(OCCOCCN(C)CCO)c1 | -2 | -3 | -6 | -8 | -2 | 10
Fc1cccc(-n2cc(-c3ccccc3)c3c(=S)nc[nH]c32)c1 | 17 | 8 | 84* | 33 | . | 10
COC(=O)C1=C[C@@H](C(=O)OC)[C@@H]2C3=C(C(=O)[C@@]2(C)NC(=O)c2ccccc2)[C@H](c2ccccc2)[C@@H]2C(=O)NC(=O)[C@@H]2[C@@H]3C1 | -5 | -1 | 7 | 1 | . | -16
SMILES | Beta cell apopt | CSC inhib | SKKanGAS inh | Mdm2-MdmX inh | L major viab | T cruzi inh
CC(C)(C)CC(C)(C)NCC(O)COc1c(F)cc(Br)cc1F (stereo unspecified) | 20 | 23 | -3 | 39 | 100* | 29
COc1cc(NC(=O)CSc2nc3ccccc3n2-c2ccccc2)c(C)cc1[N+](=O)[O-] | 1 | 11 | 9 | -5 | 55* | 18
N#Cc1c(N2CCCC2)nc(N)c2c(N)nc(N3CCCC3)cc12 | 80* | . | 5 | 22 | 12 | 19
CCOc1ccc(OC(=O)C(CCS(C)(=O)=O)N2C(=O)c3ccccc3C2=O)cc1 (stereo unspecified) | -6 | 20 | -4 | 2 | 72* | -8
Cc1ccc(SCCNC(=S)Nc2cc(C)cc(C)c2)cc1 | -8 | -7 | 3 | 1 | 65* | 16
Cc1cc(OCCOCCN(C)CCO)cc(C)c1Cl | 0 | -3 | -6 | 15 | 95* | 37
COc1ccccc1NC(=O)COC(=O)c1ccc2c(c1)nc(C)n2-c1ccccc1 | 6 | -1 | 7 | -11 | 57* | 4
CCOc1ccccc1NC(=O)C(c1ccccc1)N1CCN(CC(=O)N2CCCC2)CC1 (stereo unspecified) | -3 | 2 | . | -7 | . | .
Cc1ccc(NC(=O)C/C(N)=N/OC(=O)Nc2cccc(Cl)c2)cc1 | 0 | . | . | 4 | . | .
COC(=O)c1ccc(/C=C/c2ccc3cccc(OC)c3n2)cc1 | 6 | 3 | ? | 31 | -4 | 2
C/C(=N/NC(=O)CNC(=O)Cc1ccccc1)c1ccco1 | -6 | -5 | 7 | 22 | 63* | -8
O=S(=O)(Nc1nccs1)c1ccc(Nc2nnc(-c3ccccc3)c3ccccc23)cc1 | 2 | -8 | 103* | 23 | -6 | -5
CCCCOC(=O)c1ccc(NC(=S)NC(=O)c2ccco2)cc1 | 6 | -4 | 4 | 33 | . | -8
COCCNC(=O)CCc1nnc(Cc2ccc(-c3ccccc3)cc2)o1 | -8 | -10 | 0 | 15 | 2 | -6
Cc1cccc(-n2c(C)cc(/C=N/n3cnnc3)c2C)c1 | 111* | -8 | 7 | -3 | 15 | 8
O=C(NC(=S)NNC(=O)[C@H]1C[C@@H]1c1ccccc1)c1ccc(F)cc1 | . | 23 | 82* | 49 | . | 4
Cc1ccc(-c2csc3ncnc(Cl)c23)cc1 | -1 | -4 | 4 | 11 | 17 | -1
Cc1cc(C)c[n+](C(C)C(=O)c2ccc(Cl)cc2)c1 (stereo unspecified) | -10 | -14 | 3 | 16 | . | -14
O=C1C2ON(c3ccccc3)C(c3cccnc3)C2C(=O)N1c1ccccc1 (stereo unspecified) | -1 | -10 | 0 | -3 | -10 | -4
Cc1ccc(N2C(=O)c3ccccc3NC2C(C)Cc2ccc3c(c2)OCO3)cc1 (stereo unspecified) | 18 | 54 | 19 | -2 | 44 | 55*
Cc1nn(CC(=O)N2CCC(C)CC2)c(=O)c2nn(-c3ccccc3)c(C)c12 | -4 | -4 | -2 | 4 | . | 6
